Assay outcomes: PubChem, several laboratories
MrgX1 antag – human MrgX1 receptor antagonism, primary screen | MRGX1-HEK293 calcium flux, Fluo-4, BAM8-22 antagonism; stronger effect = lower value | B-score at 10 µM | 310,000 tested, 1.3% active;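 active means calcium-response B-score plate-corrected more than 3 library SD below zero, starting fluorescence within 5 deviations, no agonist response on first addition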;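 further: peak minus trough fluorescence over baseline after final BAM8-22 challenge near maximal dose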
Target sequence (Q96LB2 whole entry, looked up): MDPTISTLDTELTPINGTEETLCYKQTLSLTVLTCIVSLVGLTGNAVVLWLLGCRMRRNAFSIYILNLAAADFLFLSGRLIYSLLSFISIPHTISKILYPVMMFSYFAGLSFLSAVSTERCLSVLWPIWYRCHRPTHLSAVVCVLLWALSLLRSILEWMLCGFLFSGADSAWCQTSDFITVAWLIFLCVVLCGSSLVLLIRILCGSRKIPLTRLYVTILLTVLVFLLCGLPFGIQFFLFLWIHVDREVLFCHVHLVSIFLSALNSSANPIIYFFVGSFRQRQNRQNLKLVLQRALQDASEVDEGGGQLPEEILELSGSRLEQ
MrgX1 ag – activates human MrgX1 receptor signaling; Q96LB2; MrgX1-HEK293 cells, Fluo-4 calcium fluorescence, agonist mode; stronger effect = higher value; B-score at 10 µM; 310,000 tested, 0.44% active;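 active means calcium response B-score plate-corrected fluorescence ratio at least 3 library SD, with starting fluorescence B-score inside 5 SD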
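Test system: HEK293 cells stably expressing human MrgX1 receptor; amount: 15,000 cells per well; doses: compound delivered in addition one of three; times: overnight plating before 1 h dye loading; detection: Fluo-4 NW calcium-flux fluorescence, kinetic read; read-out basis: B-scored fluorescence response ratio; controls: positive and negative controls per plate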
MrgX1 PAM – allosterically activates human MrgX1 receptor signaling; 310,000 tested, 0.63% active; Q96LB2; B-score at 10 µM; MrgX1-HEK293, Fluo-4 calcium flux, FDSS; stronger effect = higher value;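 active means plate-corrected calcium response at least 3 library SD above typical, normal starting fluorescence, not activating the receptor alone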;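 further: compound read alongside a low EC10 to EC30 dose of BAM8-22 agonist; peak minus trough fluorescence over baseline measured at the second addition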
RGS4 pot – RGS4 potentiation or activation | 310,000 tested, 0.92% active | HEK293 M3R/inducible RGS4, carbachol calcium flux Fluo4; stronger effect = lower value | B-score at 10 µM;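 active means B-score of the integrated calcium signal more than 4 SD below the library mean, with starting fluorescence not abnormally high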;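 further: negative B-score means reduced calcium response which marks RGS4 activation or potentiation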
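test system = HEK293 cells with stable M3R and inducible RGS4 | schedule = recording 10 s baseline at 1 Hz, 100 s post-agonist | technique = Fluo4-AM (2 µM) calcium-flux fluorescence, kinetic read | measure = Agonist-evoked peak-minus-minimum fluorescence over baseline, integrated ratio, B score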
RGS4 inh – human RGS4 inhibition; P49798; HEK293 M3R/RGS4 inducible, Fluo-4 calcium flux; stronger effect = higher value; triggered by carbachol at its EC20; B-score at 10 µM; 310,000 tested, 0.45% active;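 active means B-score, a plate-corrected calcium signal, over three deviations above library mean, with baseline fluorescence within five deviations of library mean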;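 further: RGS4 expression induced by doxycycline in cells with stable M3 receptor; B-score is computed from the integrated fluorescence ratio over baseline after carbachol; higher B-score means a larger calcium signal and so more RGS4 inhibition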
Target sequence (P49798 whole entry, looked up): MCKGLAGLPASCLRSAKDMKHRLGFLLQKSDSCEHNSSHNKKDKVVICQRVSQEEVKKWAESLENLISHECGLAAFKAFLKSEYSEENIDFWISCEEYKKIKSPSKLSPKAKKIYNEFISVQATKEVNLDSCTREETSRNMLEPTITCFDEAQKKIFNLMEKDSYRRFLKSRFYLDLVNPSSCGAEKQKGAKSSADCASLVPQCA
PHOSPHO1 block – blocks human PHOSPHO1 phosphatase activity | Q8TCT1 | recombinant PHOSPHO1, absorbance phosphatase assay | inhibition, % at 13.3 µM | 290,000 tested, 1.1% active | AID 1565; in the data active means inhibition above about 60%
RGS4 block valid – validation of RGS4 inhibitors. shares compounds with RGS4 inh. HEK293 M3R/RGS4, carbachol calcium Fluo-4 fluorescence; carbachol added at its EC20; 0 = buffer wells, 100 = carbachol control. calcium response, % at 10 µM. 1,700 tested, 65% active;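 active means duplicate-averaged calcium response above the buffer-only control mean plus 5 SD of those controls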;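 further: integrated fluorescence ratio F max minus min over baseline F0; higher response in RGS4-induced cells means RGS4 inhibition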
RGS4 uninduced – checks RGS4 inhibitor effects in non-induced HEK293 M3R cells | activity (percent), % at 10 µM | carbachol calcium Fluo-4; submaximal (EC20) carbachol stimulus; buffer wells 0%, carbachol control wells 100% | shares compounds with RGS4 inh | 1,900 tested, 20% active; call rule not given here;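 further: RGS4 induction absent so cells express M3R without RGS4; higher means more calcium signal and flags a non-specific hit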
M3R basal Ca ctr – signal in non-induced cells without carbachol, RGS4 inhibitor counter-screen; HEK293 M3R/RGS4 non-induced, Fluo-4 calcium, no carbachol; normalised: buffer wells 0%, carbachol wells 100%; 1,900 tested, 22% active; shares compounds with RGS4 inh; calcium response (agonist-mode artifact), % at 10 µM; AID 493001;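 active means duplicate-averaged calcium rise in uninduced cells above buffer wells' mean plus 5 SD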
Starred values were filed as active, the others as inactive; i = inactive; nt = no result shown. Rows were chosen to be rich in hits. Some 4.5% of all compounds tested hit in one or more screens of this group.

SMILES | MrgX1 antag | MrgX1 ag | MrgX1 PAM | RGS4 pot | RGS4 inh | PHOSPHO1 block | RGS4 block valid | RGS4 uninduced | M3R basal Ca ctr
COc1ccc(/C=C2/C(=O)N(c3ccccc3)N=C2C)cc1Br | i | i | 8.9* | i | 24* | 25 | i | i | i
Cc1ccccc1OCC(=O)Nc1ccccc1N1CCCCC1 | i | i | i | i | i | -4 | nt | nt | nt
Cc1ccc(O)c(-c2cc(-c3ccccc3[N+](=O)[O-])[nH]n2)c1 | i | i | i | i | 8.6* | -18 | 12%* | i | 18%*
Cc1ccc2c(c1)c1c(n2C)-c2[nH]ncc2CC1 | i | i | i | i | 5.5* | 6 | 18%* | i | i
CCCCC1=CC2=C(c3ccco3)C(=O)C(C)(OC(=O)c3ccc(OC)cc3)C(=O)C2=CN1C1CC1 (stereo not drawn) | i | i | i | i | 9.3* | 26 | 5.5%* | i | i
O=C(COC(=O)c1ccc(CSc2ccc(Cl)cc2)cc1)Nc1ccccc1 | i | i | i | i | i | -8 | nt | nt | nt
Cc1ccc(Nc2nc(N)nc(CN3CCN(Cc4ccc5c(c4)OCO5)CC3)n2)cc1 | i | i | i | i | i | 28 | i | i | i
C=CCC1NS(=O)(=O)OC(CCc2ccccc2)C1O (stereo not drawn) | i | i | i | i | i | -52 | nt | nt | nt
COc1cc(/C=C/C(=O)c2ccc(O)cc2)ccc1OCC#N | i | i | i | i | 4.7* | -6 | 10%* | i | i
CCN(CC(=O)NCc1ccc(Cl)cc1)C(=O)COc1ccc(Cl)cc1Br | i | i | i | i | i | nt | nt | nt | nt
CCN(CC)C(=O)C(=O)Nc1ccc(OCc2ccccc2)cc1 | i | i | i | i | i | 6 | nt | nt | nt
CCOC(=O)/C(C#N)=C/c1cn(CCC(=O)O)nc1-c1ccccc1 | i | i | i | i | i | -6 | i | i | i
COC(=O)c1ccc(NC(=S)NC(=O)c2cc(-c3ccccc3)nc3ccccc23)cc1 | i | i | i | i | i | -52 | nt | nt | nt
O=S(=O)(NCc1cn2ccccc2n1)c1ccccc1F | i | i | i | i | i | 33 | nt | nt | nt
Cc1cccc(-n2c3nc(=O)[nH]c(=O)c-3cc3c(C)nn(-c4ccccc4)c32)c1C | i | i | i | i | 7* | -11 | i | i | i
CCOc1ccc2[nH]c(SCC(=O)OC)c([N+](=O)[O-])c2c1 | -4.8* | i | i | i | 7.6* | 32 | 18%* | i | 49%*
COc1ccc(NC(=O)/C(Cl)=C(/Cl)S(=O)(=O)Cc2ccc(C)cc2)cn1 | nt | nt | nt | i | 12* | 0 | 24%* | i | 7.5%*
O=C(CCC(=O)OCC(=O)c1ccc(-c2ccccc2)cc1)Nc1cccc2cccnc12 | i | i | i | i | i | -1 | nt | nt | nt
O=C(/C=C/c1ccco1)Nc1ccc2c(c1)OCCO2 | i | i | i | i | i | 16 | nt | nt | nt
c1ccc(-c2nc(NCc3cccnc3)c3ccccc3n2)cc1 | i | i | i | i | i | 13 | i | i | i
O=C(COc1ccccc1)NCc1nnc2c3ccccc3c(-c3ccccc3)nn12 | i | i | i | i | i | -14 | nt | nt | nt
Cc1cccc(NC(=O)Nc2ccccc2[N+](=O)[O-])n1 | i | i | i | i | i | 0 | nt | nt | nt
COc1cccc(-c2c(C(=O)N/N=C/c3cccs3)nnn2-c2nonc2N)c1 | -7.6* | i | i | i | i | -12 | nt | 40%* | i
CCOC(=O)N1CCN(C(=O)CSCC(=O)Nc2nc(-c3ccc(Cl)s3)cs2)CC1 | i | i | i | i | i | 5 | i | i | i
CCOC(=O)c1c(C)oc2c1cc(NS(=O)(=O)c1ccc(C(=O)O)cc1)c1ccccc12 | i | i | i | i | i | 6 | nt | i | i
SMILES | MrgX1 antag | MrgX1 ag | MrgX1 PAM | RGS4 pot | RGS4 inh | PHOSPHO1 block | RGS4 block valid | RGS4 uninduced | M3R basal Ca ctr
O=C(Nc1ccc(Oc2ccc(C(=O)O)c(C(=O)O)c2)cc1)c1cccs1 | i | i | i | i | i | 32 | nt | nt | nt
NNC(=O)c1nc[nH]c1C(=O)Nc1ccccn1 | i | i | i | i | 15* | 36 | 5.0%* | i | i
CCCCn1c(=O)[nH]c(=O)c2c1nc(Cn1ncc(Cl)c(Cl)c1=O)n2CCC | i | i | i | i | 21* | 30 | 34%* | 56%* | i
COc1ccc(C2=NN(CN3C(=O)C(=O)c4ccccc43)C(c3ccc(C)cc3)C2)cc1 (stereo not drawn) | i | i | i | i | 6.7* | 7 | 18%* | i | i
COC(=O)c1ccc(OC)c(OC)c1Cl | i | i | i | i | 5.8* | 20 | 5.5%* | i | i
CCOC(=O)c1ccc(N=c2sc(C(=O)OC)cc(=O)n2Cc2ccco2)cc1 | i | i | i | i | i | -62 | i | i | i
CCc1ccc2c(c1)c(N=NC1=NC(=O)CS1)c(O)n2C | i | i | i | i | i | 4 | nt | i | i
Brc1ccc(C2Nc3cccc4cccc(c34)N2)s1 | i | i | i | nt | nt | -7 | nt | nt | nt
C=CCOc1ccc(/C=C2/C(=O)ON=C2C)cc1OC | i | i | i | i | 9.4* | 15 | 18%* | i | 16%*
COc1ccc(NC(=O)c2ccccc2NS(C)(=O)=O)cc1OC | i | i | i | i | i | 4 | nt | nt | nt
CCCOc1ccc(C(=O)N/N=C/c2c[nH]c3ccc(Br)cc23)cc1 | i | i | i | i | i | 31 | nt | nt | nt
